Six molecules from ChEMBL document CHEMBL5550118, “Human mitochondrial glutathione transferases: Kinetic parameters and accommodation of a mitochondria-targeting group in substrates” (Bioorg Med Chem, 2024) can be followed below.

Data set [1] is described as follows: GSH reactivity in […] at 30 degreeC assessed as second-order reaction rate constant. It counts as ADME. Conditions: buffer.
Substrate in data set [2]: O=[N+]([O-])c1ccc(Cl)c([N+](=O)[O-])c1
As to the kind of experiment: Substrate activity at N-terminal His6 tagged human GSTK1-1 expressed in Escherichia coli BL21(DE3) assessed as catalytic constant at pH 8 at 30 degreeC by Michaelis-Menten analysis. In short, it runs like this: (§1)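 His6/TEV-tagged human GST was expressed in E. coli BL21(DE3) and purified on Ni-NTA. Assays used 0.1 M HEPES-HCl, pH 8, 30 °C. One substrate was varied: CDNB or chloronitrobenzene derivatives (derivatives 0.0625–2 mM) with 10 mM GSH, or GSH with 1 mM CDNB. Initial conjugate-formation rates were read at substrate-specific wavelengths, in triplicate. Triplicate background rates were subtracted. Enzyme amount was adjusted as needed. Fit by Michaelis–Menten non-linear regression or Lineweaver–Burk.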

Substrate in data set [3]: O=[N+]([O-])c1ccc(Cl)c([N+](=O)[O-])c1
Briefly: Substrate activity at N-terminal His6 tagged human GSTK1-1 expressed in Escherichia coli BL21(DE3) assessed as Km at pH 8 at 30 degreeC by Michaelis-Menten analysis. In short, it runs like this: as §1

Substrate in data set [4]: O=[N+]([O-])c1cc([N+](=O)[O-])c(NCCCC[P+](c2ccccc2)(c2ccccc2)c2ccccc2)cc1Cl
As to the kind of experiment: (§2) Substrate activity at N-terminal His6 tagged human GSTK1-1 expressed in Escherichia coli BL21(DE3) assessed as Kcat/Km at pH 8 at 30 degreeC by Michaelis-Menten analysis. In short, it runs like this: as §1

Substrate in data set [5]: O=[N+]([O-])c1ccc(Cl)c([N+](=O)[O-])c1
The description is as §2. In short, it runs like this: as §1

Substrate in data set [6]: COC(=O)c1cc([N+](=O)O)ccc1Cl
As to the kind of experiment: Substrate activity at N-terminal His6 tagged human GSTK1-1 expressed in Escherichia coli BL21(DE3) assessed as catalytic constant at pH 8 at 30 degreeC by Lineweaver-Burk plot analysis. The method in brief: (§3)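 N-terminal His6/TEV-tagged enzyme was expressed in E. coli BL21(DE3) by IPTG induction at 15 °C and purified on Ni-NTA. Assays used 0.1 M HEPES-HCl pH 8, 30°C, with GSH fixed at 10 mM and substrate varied from 0.0625 to 2 mM. Conjugate formation was read by UV absorbance, and initial rates were measured in triplicate after subtracting the background rate. Constants came from a double-reciprocal Lineweaver-Burk fit.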

Substrate in data set [7]: COC(=O)c1cc([N+](=O)O)ccc1Cl
Briefly: (§4) Substrate activity at N-terminal His6 tagged human GSTK1-1 expressed in Escherichia coli BL21(DE3) assessed as Kcat/Km at pH 8 at 30 degreeC by Lineweaver-Burk plot analysis. In short, it runs like this:
as §3

Substrate in data set [8]: COC(=O)c1ccc(Cl)c([N+](=O)[O-])c1
The data set is described as §4. In short, it runs like this: as §3

Substrate in data set [9]: O=[N+]([O-])c1ccc(Cl)c([N+](=O)[O-])c1
As to the kind of experiment: Substrate activity at N-terminal His6 tagged human GSTA4-4 expressed in Escherichia coli BL21(DE3) assessed as catalytic constant at pH 6.5 at 30 degreeC by Michaelis-Menten analysis. In short, it runs like this:
(§5)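 N-terminal His6/TEV-tagged human enzyme, expressed in E. coli BL21(DE3) and Ni-NTA purified. Run in 0.1 M sodium phosphate, pH 6.5, 30 °C. CDNB was varied with GSH fixed at 10 mM, or GSH was varied with CDNB fixed at 1 mM (GSH constants apparent). Conjugate formation read at 340 nm as initial rates over ≥1 min, in triplicate. A single background rate was subtracted, then fitted to Michaelis–Menten by non-linear regression.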

Substrate in data set [10]: O=[N+]([O-])c1ccc(Cl)c([N+](=O)[O-])c1
Briefly: Substrate activity at N-terminal His6 tagged human GSTA4-4 expressed in Escherichia coli BL21(DE3) assessed as Km at pH 6.5 at 30 degreeC by Michaelis-Menten analysis. The method in brief: as §5

Substrate in data set [11]: O=[N+]([O-])c1ccc(Cl)c([N+](=O)[O-])c1
As to the kind of experiment: Substrate activity at N-terminal His6 tagged human GSTA4-4 expressed in Escherichia coli BL21(DE3) assessed as Kcat/Km at pH 6.5 at 30 degreeC by Michaelis-Menten analysis. In short, it runs like this:
as §5

Substrate in data set [12]: O=[N+]([O-])c1ccc(Cl)c([N+](=O)[O-])c1
Briefly: Substrate activity at N-terminal His6 tagged human GSTA4-4 expressed in Escherichia coli BL21(DE3) assessed as catalytic constant at pH 8 at 30 degreeC by Michaelis-Menten analysis. In short, it runs like this: as §1

Substrate in data set [13]: O=[N+]([O-])c1ccc(Cl)c([N+](=O)[O-])c1
As to the kind of experiment: Substrate activity at N-terminal His6 tagged human GSTA4-4 expressed in Escherichia coli BL21(DE3) assessed as Km at pH 8 at 30 degreeC by Michaelis-Menten analysis. The method in brief:
as §1

Substrate in data set [14]: O=[N+]([O-])c1cc([N+](=O)[O-])c(NCCCC[P+](c2ccccc2)(c2ccccc2)c2ccccc2)cc1Cl
Briefly: (§6) Substrate activity at N-terminal His6 tagged human GSTA4-4 expressed in Escherichia coli BL21(DE3) assessed as Kcat/Km at pH 8 at 30 degreeC by Michaelis-Menten analysis. The method in brief: as §1

Substrate in data set [15]: O=[N+]([O-])c1ccc(Cl)c([N+](=O)[O-])c1
The data set is described as §6. The method in brief: as §1

Substrate in data set [16]: COC(=O)c1cc([N+](=O)O)ccc1Cl
Briefly: Substrate activity at N-terminal His6 tagged human GSTA4-4 expressed in Escherichia coli BL21(DE3) assessed as catalytic constant at pH 8 at 30 degreeC by Lineweaver-Burk plot analysis. In short, it runs like this: as §3

Substrate in data set [17]: COC(=O)c1cc([N+](=O)O)ccc1Cl
As to the kind of experiment: (§7) Substrate activity at N-terminal His6 tagged human GSTA4-4 expressed in Escherichia coli BL21(DE3) assessed as Kcat/Km at pH 8 at 30 degreeC by Lineweaver-Burk plot analysis. The method in brief:
as §3

Substrate in data set [18]: COC(=O)c1ccc(Cl)c([N+](=O)[O-])c1
The data set is described as §7. In short, it runs like this:
as §3

Substrate in data set [19]: O=C(NCCCCC[P+](c1ccccc1)(c1ccccc1)c1ccccc1)c1ccc(Cl)c([N+](=O)[O-])c1
The description is as §7. In short, it runs like this:
as §3

Substrate in data set [20]: O=[N+]([O-])c1ccc(Cl)c([N+](=O)[O-])c1
Briefly: Substrate activity at N-terminal His6 tagged human GSTA1-1 expressed in Escherichia coli BL21(DE3) assessed as catalytic constant at pH 6.5 at 30 degreeC by Michaelis-Menten analysis. In short, it runs like this:
as §5

Substrate in data set [21]: O=[N+]([O-])c1ccc(Cl)c([N+](=O)[O-])c1
Briefly: Substrate activity at N-terminal His6 tagged human GSTA1-1 expressed in Escherichia coli BL21(DE3) assessed as Km at pH 6.5 at 30 degreeC by Michaelis-Menten analysis. In short, it runs like this:
as §5

Substrate in data set [22]: O=[N+]([O-])c1ccc(Cl)c([N+](=O)[O-])c1
As to the kind of experiment: Substrate activity at N-terminal His6 tagged human GSTA1-1 expressed in Escherichia coli BL21(DE3) assessed as Kcat/Km at pH 6.5 at 30 degreeC by Michaelis-Menten analysis. The method in brief: as §5

Substrate in data set [23]: O=[N+]([O-])c1ccc(Cl)c([N+](=O)[O-])c1
Briefly: Substrate activity at N-terminal His6 tagged human GSTA1-1 expressed in Escherichia coli BL21(DE3) assessed as catalytic constant at pH 8 at 30 degreeC by Michaelis-Menten analysis. In short, it runs like this:
as §1

Substrate in data set [24]: O=[N+]([O-])c1ccc(Cl)c([N+](=O)[O-])c1
Briefly: Substrate activity at N-terminal His6 tagged human GSTA1-1 expressed in Escherichia coli BL21(DE3) assessed as Km at pH 8 at 30 degreeC by Michaelis-Menten analysis. The method in brief: as §1

Substrate in data set [25]: O=[N+]([O-])c1cc([N+](=O)[O-])c(NCCCC[P+](c2ccccc2)(c2ccccc2)c2ccccc2)cc1Cl
As to the kind of experiment: (§8) Substrate activity at N-terminal His6 tagged human GSTA1-1 expressed in Escherichia coli BL21(DE3) assessed as Kcat/Km at pH 8 at 30 degreeC by Michaelis-Menten analysis. The method in brief:
as §1

Substrate in data set [26]: O=[N+]([O-])c1ccc(Cl)c([N+](=O)[O-])c1
Described as §8. In short, it runs like this: as §1

Substrate in data set [27]: O=C(NCCCCC[P+](c1ccccc1)(c1ccccc1)c1ccccc1)c1cc([N+](=O)O)ccc1Cl
As to the kind of experiment: Substrate activity at N-terminal His6 tagged human GSTA1-1 expressed in Escherichia coli BL21(DE3) assessed as catalytic constant at pH 8 at 30 degreeC by Lineweaver-Burk plot analysis. The method in brief: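 Assayed in 0.1 M HEPES-HCl pH 8 at 30°C. GSH fixed at 10 mM and chloronitrobenzene substrate varied 0.0625–2 mM. Initial rate of GS-conjugate formation read by UV absorbance at a substrate-specific wavelength. Background chemical rate (triplicate) subtracted. Triplicate rates, kcat from best-line fit of double-reciprocal plot.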

Substrate in data set [28]: COC(=O)c1cc([N+](=O)O)ccc1Cl
Briefly: (§9) Substrate activity at N-terminal His6 tagged human GSTA1-1 expressed in Escherichia coli BL21(DE3) assessed as Kcat/Km at pH 8 at 30 degreeC by Lineweaver-Burk plot analysis. The method in brief:
as §3

Substrate in data set [29]: COC(=O)c1ccc(Cl)c([N+](=O)[O-])c1
The description is as §9. The method in brief: as §3

Substrate in data set [30]: O=C(NCCCCC[P+](c1ccccc1)(c1ccccc1)c1ccccc1)c1cc([N+](=O)O)ccc1Cl
The description is as §9. The method in brief:
as §3

Substrate in data set [31]: O=C(NCCCCC[P+](c1ccccc1)(c1ccccc1)c1ccccc1)c1ccc(Cl)c([N+](=O)[O-])c1
The data set is described as §9. The method in brief:
as §3

For the molecule `O=[N+]([O-])c1ccc(Cl)c([N+](=O)[O-])c1` [DINITROCHLOROBENZENE], the K in data set [1] was 5.05 10^-5/mM/s.

With `COC(=O)c1ccc(Cl)c([N+](=O)[O-])c1`, the K in data set [1] was 2.92 10^-6/mM/s.

In the case of `O=[N+]([O-])c1cc([N+](=O)[O-])c(NCCCC[P+](c2ccccc2)(c2ccccc2)c2ccccc2)cc1Cl`, in data set [1], the K is on record as 1.5 10^-5/mM/s.

B1: Glutathione S-transferase kappa 1 (Homo sapiens), Q9Y2Q3 (protein)
chain: MGPLPRTVELFYDVLSPYSWLGFEILCRYQNIWNINLQLRPSLITGIMKDSGNKPPGLLPRKGLYMANDLKLLRHHLQIPIHFPKDFLSVMLEKGSLSAMRFLTAVNLEHPEMLEKASRELWMRVWSRNEDITEPQSILAAAEKAGMSAEQAQGLLEKIATPKVKNQLKETTEAACRYGAFGLPITVAHVDGQTHMLFGSDRMELLAHLLGEKWMGPIPPAVNARL
One may read the kcat as the maximal rate divided by the concentration of active sites. For orientation: Km means the substrate concentration at which the rate is half of its maximum. In general, kcat/Km refers to the turnover number divided by the Michaelis constant. With B1, the turnover number (kcat) in data set [2] is 14.6 s⁻¹; in data set [6] it was 9.45 10^-2/s. Further, the Km in [3] was 1900 µM. The kcat/Km in data set [4] is 287 M⁻¹ s⁻¹; in data set [5], 7670 M⁻¹ s⁻¹; in data set [7], 6.13 10^-2/mM/s; in data set [8], 351 M⁻¹ s⁻¹.

B2: Glutathione S-transferase A4 (Homo sapiens), O15217 (protein)
chain: MAARPKLHYPNGRGRMESVRWVLAAAGVEFDEEFLETKEQLYKLQDGNHLLFQQVPMVEIDGMKLVQTRSILHYIADKHNLFGKNLKERTLIDMYVEGTLDLLELLIMHPFLKPDDQQKEVVNMAQKAIIRYFPVFEKILRGHGQSFLVGNQLSLADVILLQTILALEEKIPNILSAFPFLQEYTVKLSNIPTIKRFLEPGSKKKPPPDEIYVRTVYNIFRP
In the case of B2, the kcat in [9] was 14.9 s⁻¹; in data set [12], 4.94 s⁻¹; in data set [16], 5.61 10^-2/s. Besides, the values for the Km in [10] and in data set [13] were 5200 µM and 253 µM, respectively. Besides, the kcat/Km in data set [11] was 2930 M⁻¹ s⁻¹; in [14], 32200 M⁻¹ s⁻¹; in data set [15], 19500 M⁻¹ s⁻¹; in [17], 5.91 10^-2/mM/s; in [18], 146 M⁻¹ s⁻¹; in [19], 2570 M⁻¹ s⁻¹.

B3: Glutathione S-transferase A1 (Homo sapiens), P08263 (protein)
chain: MAEKPKLHYFNARGRMESTRWLLAAAGVEFEEKFIKSAEDLDKLRNDGYLMFQQVPMVEIDGMKLVQTRAILNYIASKYNLYGKDIKERALIDMYIEGIADLGEMILLLPVCPPEEKDAKLALIKEKIKNRYFPAFEKVLKSHGQDYLVGNKLSRADIHLVELLYYVEELDSSLISSFPLLKALKTRISNLPTVKKFLQPGSPRKPPMDEKSLEEARKIFRF
For B3, the kcat was 35.4 s⁻¹ in [20], 45.3 s⁻¹ in data set [23] and 4.67 10^-2/s in data set [27]. Moreover, the Km in data set [21] worked out at 492 µM; in [24], 128 µM. Moreover, the kcat/Km in data set [22] is 71900 M⁻¹ s⁻¹; in [25], 101000 M⁻¹ s⁻¹; in data set [26] it was 353000 M⁻¹ s⁻¹; in [28], 1380 M⁻¹ s⁻¹; in data set [29] it was 4320 M⁻¹ s⁻¹; in [30], 6.49 10^-2/mM/s. For the same molecule, in data set [31], the kcat/Km is 21600 M⁻¹ s⁻¹.
